This note sets out measurements from ChEMBL document CHEMBL4024790 (J Med Chem, 2018).

Active and inactive are the calls of the source. The rule behind the calls is not given here.

Series [1] can be described thus: Apparent intrinsic clearance in human liver microsomes. The format is ADME, microsome. The conditions noted are these: read-out: CLH(app).
Series [2] deals with T1, Cytochrome P450 2B6 (Homo sapiens, UniProt P20813).
T1 sequence (P20813 whole entry): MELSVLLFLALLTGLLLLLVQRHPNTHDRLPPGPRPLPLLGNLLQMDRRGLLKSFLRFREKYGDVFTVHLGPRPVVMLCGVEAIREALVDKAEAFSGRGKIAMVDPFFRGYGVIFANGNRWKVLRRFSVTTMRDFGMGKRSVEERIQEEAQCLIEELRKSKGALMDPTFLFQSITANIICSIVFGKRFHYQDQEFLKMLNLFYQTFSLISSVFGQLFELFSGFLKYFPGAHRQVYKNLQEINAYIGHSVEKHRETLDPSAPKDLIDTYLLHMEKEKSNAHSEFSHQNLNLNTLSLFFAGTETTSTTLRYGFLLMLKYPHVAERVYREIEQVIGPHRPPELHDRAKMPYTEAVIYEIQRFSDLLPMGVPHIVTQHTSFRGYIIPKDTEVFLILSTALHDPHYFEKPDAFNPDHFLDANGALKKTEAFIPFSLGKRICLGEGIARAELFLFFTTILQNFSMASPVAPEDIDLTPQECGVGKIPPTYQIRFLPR
Nature of the series: Time-dependant inhibition of recombinant human CYP2B6. Type of series: ADME. The conditions noted are these: recombinant enzyme.

Series [3] is described as follows: Cmax in beagle dog at 0.3 mg/kg, iv by LC-MS/MS analysis. As to conditions: in vivo. Type of series: ADME, organism-based, Canis lupus familiaris. More on the design: dose 0.3 mg/kg, route intravenous. An outline of the steps:
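Male Wistar-Han rats given single 1 mg/kg IV; beagle dogs 0.3 mg/kg IV; solution in 20% (w/v) sulfobutyl ether β-cyclodextrin with hydrochloric acid, 1 mL/kg (rat) or 0.4 mL/kg (dog). Blood via carotid artery cannula between 2 min and 24 h into EDTA tubes; plasma analysed by LC-MS/MS with positive electrospray.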

Series [4] in a line: Cmax in Wistar Han rat at 5 mg/kg, po administered via gavage by LC-MS/MS analysis. Type of series: ADME, organism-based. More on the design: dose 5 mg/kg, route oral. The conditions noted are these: in vivo.
A short description of series [5]: Drug metabolism in dog hepatocytes assessed as 3-(7-methyl-5-(1-methyl-5-(5-(trifluoromethyl)pyridin-2-yl)-1H-pyrazol-4-yl)imidazo[1,5-f][1,2,4]triazin-4-ylamino)propanoic acid formation at 1 to 50 uM after 1 hr by LC-MS/MS analysis. The format is ADME, cell-based, Canis lupus familiaris, Hepatocyte. Summed up: (§1)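 Rat, dog or human liver microsomes or hepatocytes (P450 0.35–0.5 µM final) incubated with compound at 1, 10 or 50 µM in 100 mM phosphate buffer with 1 mM NADP regenerating system, 37°C for 1 h; quenched with 4 volumes acetonitrile, centrifuged, supernatant evaporated, reconstituted in 5% aqueous acetonitrile and analysed by reversed-phase LC.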

The test system of series [6] is Liver. Nature of the series: Drug metabolism in human liver microsomes assessed as 3-(7-methyl-5-(1-methyl-5-(5-(trifluoromethyl)pyridin-2-yl)-1H-pyrazol-4-yl)imidazo[1,5-f][1,2,4]triazin-4-ylamino)propanoic acid formation at 1 to 50 uM after 1 hr by LC-MS/MS analysis. Type of series: ADME, microsome. Summed up: as §1
A general note: Liver microsomes are vesicles of endoplasmic reticulum, rich in cytochrome P450 enzymes.

A short description of series [7]: Intrinsic clearance in human hepatocytes. The format is ADME, cell-based, Hepatocyte. As to conditions: read-out: CLH.
For series [8], the target named is Cytochrome P450 2C9 (Homo sapiens, UniProt P11712). Kind of series: Time-dependant inhibition of recombinant human CYP2C9. As to conditions: recombinant enzyme. The format is ADME.
Sequence of Cytochrome P450 2C9 (P11712 whole entry): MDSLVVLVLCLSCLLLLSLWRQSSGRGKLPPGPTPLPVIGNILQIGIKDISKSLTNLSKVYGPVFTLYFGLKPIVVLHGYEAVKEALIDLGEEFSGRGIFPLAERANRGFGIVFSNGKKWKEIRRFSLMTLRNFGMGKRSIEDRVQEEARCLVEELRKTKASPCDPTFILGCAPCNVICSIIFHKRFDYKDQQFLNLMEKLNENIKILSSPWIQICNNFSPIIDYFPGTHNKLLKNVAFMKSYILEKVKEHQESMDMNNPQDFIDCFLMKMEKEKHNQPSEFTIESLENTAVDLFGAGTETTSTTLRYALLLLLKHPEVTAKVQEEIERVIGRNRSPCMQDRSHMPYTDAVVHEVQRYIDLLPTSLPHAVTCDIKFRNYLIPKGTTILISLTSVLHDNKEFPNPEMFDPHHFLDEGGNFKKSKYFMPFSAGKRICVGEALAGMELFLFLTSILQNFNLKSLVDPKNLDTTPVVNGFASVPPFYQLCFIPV
The species named for series [9] is Mus musculus. Nature of the series: Increase in cGMP level in CD-1 mouse brain cortex assessed per nM of unbound brain concentration by immunoassay. The format is functional. Summed up:
(§2)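 CD-1 mice dosed SC (solution in 20% SBE-β-CD with 2 molar equivalents 1N HCl, 1 mL/kg); euthanized by focused microwave irradiation of brain; cortex, striatum, hippocampus homogenized in 0.5 N HCl, centrifuged; cyclic nucleotides in supernatant by enzyme immunoassay. Unbound brain exposure from satellite animals; dose-response and time-course data combined with linear model; one-way ANOVA with Fisher's PLSD.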

Series [10] relates to Rattus norvegicus. Kind of series: Effect on spontaneous locomotor activity in Long Evans rat at 0.32 to 3.2 mg/kg, sc. The format is ADME, organism-based. As to conditions: in vivo. An outline of the steps:
(§3)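 Rats dosed SC at 0.32, 1.0 and 3.2 mg/kg; conditioned avoidance responding also run in combination with risperidone 0.032 mg/kg.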

A short description of series [11]: 1-octanol/phosphate buffer solution partition coefficient, log D of the compound at pH 7.4 after 1 hr by LC-MS/MS method. The format is physicochemical.
In series [12] the test system is Rattus norvegicus. Kind of series: Effect on risperidone-induced antipsychotic activity in Long Evans rat at 0.32 to 3.2 mg/kg, sc by conditioned avoidance responding assay. The format is functional, organism-based. An outline of the steps: as §3
The species entered for series [13] is Mus musculus. Nature of the series: Increase in cGMP level in CD-1 mouse brain striatum assessed per nM of unbound brain concentration by immunoassay. Type of series: functional. An outline of the steps: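 CD-1 mice given compound; brains fixed by focused microwave irradiation, and cortex, striatum and hippocampus dissected and homogenized in 0.5 N HCl, then centrifuged. cGMP in the supernatant measured by enzyme immunoassay. Unbound brain concentration taken from satellite animals. Dose-response and time-course data combined, and a linear Cbu–cGMP model fitted. The Cbu E50 is the projected Cbu giving a 50% rise in cGMP. Statistics by one-way ANOVA with Fisher's PLSD, p<0.05.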

Series [14] deals with Mus musculus. Kind of series: In vivo effect on phosphorylated CREB level in CD-1 mouse brain hippocampus by immunoassay. Type of series: functional, organism-based.
Series [15] has as its system Liver. Kind of series: Drug metabolism in dog liver microsomes assessed as 3-(7-methyl-5-(1-methyl-5-(5-(trifluoromethyl)pyridin-2-yl)-1H-pyrazol-4-yl)imidazo[1,5-f][1,2,4]triazin-4-ylamino)propanoic acid formation at 1 to 50 uM after 1 hr by LC-MS/MS analysis. Type of series: ADME, Canis lupus familiaris, microsome. An outline of the steps: as §1
A short description of series [16]: Drug metabolism in rat hepatocytes assessed as 1-(7-methyl-5-(1-methyl-5-(5-(trifluoromethyl)pyridin-2-yl)-1H-pyrazol-4-yl)imidazo[1,5-f][1,2,4]triazin-4-yl)azetidin-3-ol formation at 1 to 50 uM after 1 hr by LC-MS/MS analysis. The format is ADME, cell-based, Hepatocyte. An outline of the steps:
as §1

A short description of series [17]: Tmax in beagle dog at 5 mg/kg, po administered via gavage by LC-MS/MS analysis. As to conditions: in vivo. The format is ADME, organism-based, Canis lupus familiaris.
Series [18] addresses T1, Cytochrome P450 2B6. Nature of the series: Inhibition of recombinant human CYP2B6. The conditions noted are these: recombinant enzyme. The format is ADME.
The species entered for series [19] is Rattus norvegicus. Kind of series: Toxicity in rat assessed as effect on skeletal muscle up to 1 month by microscopic method. The conditions noted are these: in vivo.
Series [20] has as its system Canis familiaris. Kind of series: Cardiotoxicity in dog up to 15 mg/kg/day, po for 14 days by microscopic method. The conditions noted are these: in vivo, 336 h. Type of series: toxicity, organism-based, Canis lupus familiaris.
The species entered for series [21] is Mus musculus. Kind of series: Effect on cAMP level in CD-1 mouse brain cortex by immunoassay. Type of series: functional. An outline of the steps:
as §2
A general note: cAMP levels reflect the balance of adenylyl cyclase and phosphodiesterase activity.

A short description of series [22]: Drug metabolism in dog hepatocytes assessed as 1-(7-methyl-5-(1-methyl-5-(5-(trifluoromethyl)pyridin-2-yl)-1H-pyrazol-4-yl)imidazo[1,5-f][1,2,4]triazin-4-yl)azetidin-3-ol formation at 1 to 50 uM after 1 hr by LC-MS/MS analysis. Type of series: ADME, cell-based, Canis lupus familiaris, Hepatocyte. Summed up: as §1
Series [23] is described as follows: AUC (0 to infinity) in beagle dog at 0.3 mg/kg, iv by LC-MS/MS analysis. Type of series: ADME, organism-based, Canis lupus familiaris. Set-up: dose 0.3 mg/kg, route intravenous, time infinity. As to conditions: in vivo. An outline of the steps: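 Dogs received a single IV dose as a solution in 20% (w/v) sulfobutylether-β-cyclodextrin with hydrochloric acid, at 0.4 mL/kg. Blood was drawn by carotid artery cannula into K3EDTA at set times from 2 min to 24 h. Plasma was acetonitrile-precipitated with internal standard and run by positive-ESI LC-MS/MS against standards of 0.61–1250 ng/mL. AUC was extrapolated from time 0 to infinity.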

The target in series [24] is Cytochrome P450 2D6 (Homo sapiens, UniProt P10635). Nature of the series: Time-dependant inhibition of recombinant human CYP2D6. Type of series: ADME. The conditions noted are these: recombinant enzyme.
Sequence of Cytochrome P450 2D6 (P10635 whole entry): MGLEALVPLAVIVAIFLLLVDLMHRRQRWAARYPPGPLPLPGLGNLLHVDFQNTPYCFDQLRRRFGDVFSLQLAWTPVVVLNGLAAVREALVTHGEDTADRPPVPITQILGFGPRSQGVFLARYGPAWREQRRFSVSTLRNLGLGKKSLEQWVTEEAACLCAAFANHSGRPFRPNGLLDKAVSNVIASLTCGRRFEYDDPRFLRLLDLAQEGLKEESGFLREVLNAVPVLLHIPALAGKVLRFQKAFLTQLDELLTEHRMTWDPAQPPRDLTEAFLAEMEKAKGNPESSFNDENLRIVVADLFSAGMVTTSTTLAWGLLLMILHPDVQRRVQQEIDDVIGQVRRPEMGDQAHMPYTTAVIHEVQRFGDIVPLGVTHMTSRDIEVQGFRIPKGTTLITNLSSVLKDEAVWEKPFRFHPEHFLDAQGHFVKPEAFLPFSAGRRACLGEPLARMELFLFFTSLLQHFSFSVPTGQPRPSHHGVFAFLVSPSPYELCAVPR

As usually defined, the Cmax is the peak of the concentration-time curve. As usually defined, the logD is the decadic logarithm of the distribution of all forms, ionised or not, between an organic phase and buffer at a given pH. Low readings indicate lower lipophilicity, high ones higher lipophilicity. In general, Tmax refers to the time at which the peak concentration occurs. In general, AUC(0-inf) refers to the area under the concentration-time curve extrapolated to infinity. For the compound `Cc1nc(-c2cnn(C)c2-c2ccc(C(F)(F)F)cn2)c2c(N3CCC3)ncnn12` [PF-05180999], the CLint scaled in [1] was determined as 52 mL/min/kg; in series [7] it was 44 mL/min/kg. Also, the TDI result in series [2], in [8] and in series [24] was “Not Active” in each case. Moreover, the Cmax was found to be 293 ng/mL in [3] and 363 ng/mL in series [4]. In addition, the Drug metabolism entry in [5], in [6], in series [15], in series [16] and in series [22] was “Metabolite_Detected” in each case. Further, the Activity in series [9] is on record as 0.63%; in [10], “Non-Toxic”; in series [13] it was 0.51%; in series [19], “Toxic”; in series [20], “Non-Toxic”. In [11], the logD at 1 h is 2.3. Also, the outcome in [12], in [14] and in series [21] was inactive. Moreover, the Tmax in series [17] was found to be 15 min. In [18], the “inhibition (INH)” value is reported as “Not Active”. In addition, the AUC(0-inf) in series [23] was 431 ng·h/mL.
